Read-outs that look alike come from different tables or passages of the source.
What was measured:
[1] = system: CT-DNA; assay: Fluorescence EtBr exchange titration on CT-DNA; assay type: binding; conditions: for Stern–Volmer quenching constant K sv × 10^−3: Tris–HCl buffer pH 7.2, head: Ksv × 10^−3; for bimolecular quenching rate constant k q × 10^−13: τ0 = 23 ns, head: kq × 10^−13
How it was run: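 CT-DNA (10 μM) premixed with EtBr (10 μM) in 5.0 mM Tris–HCl/50 mM NaCl, pH 7.2, then held 4 h at 4 °C. Titrated with incremental aliquots of 5.0 mM test-compound stock in 50% DMSO. Excitation 500 nm; emission decrease recorded over 520–700 nm. Filter-effect corrections applied. DNA concentration set from A260 (ε ≈ 6600 M−1 cm−1).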

[2] = molecular target: BSA (Bos taurus, UniProt P02769); assay: BSA tryptophan fluorescence quenching titration; assay type: binding, Bovine; conditions: for number of binding sites, n / binding constant K F × 10^−5: Scatchard equation; for binding constant K F × 10^−5: head: KF × 10^−5; for Stern–Volmer quenching constant K sv × 10^−5: Tris–HCl/50 mM NaCl pH 7.2, head: Ksv × 10^−5; for bimolecular quenching rate constant k q × 10^−10: head: kq × 10^−10
How it was run: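 BSA stock (10.4 μM) made in 5.0 mM Tris–HCl/50 mM NaCl, pH 7.2, with concentration set from A278 (ε 4.4 × 10^4 M−1 cm−1). Equilibrated buffered BSA with test compound at 0–130 μM at room temperature. Excitation 278 nm; tryptophan emission read over 250–450 nm. Ksv taken from the slope of Io/I versus [Q].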

[3] = system: HepG2 cells; assay: MTT cytotoxicity assay on HepG2 cells; assay type: cell-based, human; conditions: 24 h incubation
How it was run: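 HepG2 grown in DMEM with 10% FBS and penicillin/streptomycin (100 μg mL−1 each) at 37 °C, 5% CO2. Seeded at 1 × 10^4 cells/mL, 24 h, then exposed to test compound at 10–50 μM (10 μM steps) for 24 h. MTT (5 mg mL−1 in PBS) added for 2–4 h; formazan dissolved in DMSO; read at 560 nm against 1% DMSO control. IC50 from nonlinear regression of % viability versus concentration.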

[4] = system: CT-DNA; assay: Viscosity measurements of CT-DNA; conditions: 5.0 mM Tris–HCl buffer, pH 7.2; 1.0–6.0 mM
How it was run: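 Sonicated CT-DNA held at constant concentration (5.0 mM) with added test compound, EtBr as reference. After 15 min equilibration, flow time measured in triplicate with a stopwatch. η = (t − t0)/t0, with t0 the flow time of buffer alone. Results plotted as (η/η0)^1/3 versus binding ratio.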

[5] = system: HepG2 cells; conditions: cited from earlier work

BSA, sequence (P02769 25-607): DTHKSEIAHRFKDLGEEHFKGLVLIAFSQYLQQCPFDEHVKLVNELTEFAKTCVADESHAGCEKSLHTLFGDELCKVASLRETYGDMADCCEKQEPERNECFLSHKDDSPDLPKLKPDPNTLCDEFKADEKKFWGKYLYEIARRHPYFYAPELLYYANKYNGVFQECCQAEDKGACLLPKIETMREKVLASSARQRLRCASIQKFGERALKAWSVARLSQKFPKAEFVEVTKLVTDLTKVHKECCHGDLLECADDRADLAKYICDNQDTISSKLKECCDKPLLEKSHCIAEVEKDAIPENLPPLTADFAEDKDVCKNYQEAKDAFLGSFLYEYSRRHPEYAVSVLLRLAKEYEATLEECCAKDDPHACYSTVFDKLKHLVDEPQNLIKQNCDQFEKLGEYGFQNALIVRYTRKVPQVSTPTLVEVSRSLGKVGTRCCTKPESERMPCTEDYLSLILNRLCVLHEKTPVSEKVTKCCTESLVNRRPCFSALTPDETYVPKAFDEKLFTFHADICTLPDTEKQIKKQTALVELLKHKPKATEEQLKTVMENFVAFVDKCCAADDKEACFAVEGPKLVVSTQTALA

| SMILES | Stern–Volmer quenching constant K sv × 10^−3 [1] [M^−1] | bimolecular quenching rate constant k q × 10^−13 [1] [M^−1 s^−1] | number of binding sites, n [2] | binding constant K F × 10^−5 [2] [M^−1] | Stern–Volmer quenching constant K sv × 10^−5 [2] [M^−1] | bimolecular quenching rate constant k q × 10^−10 [2] [M^−1 s^−1] | IC50 [3] [µM] | relative viscosity of CT-DNA solutions with increasing concentration [4] | IC50 [5] [µM] |
| --- | --- | --- | --- | --- | --- | --- | --- | --- | --- |
| [Cl][Pt][Cl].c1ccc(-c2nc3ccccc3nc2-c2ccccn2)nc1 [bpqPtCl2] | 2.43 ± 0.02 | 1.06 ± 0.10 | 0.98 ± 0.03 | 1.93 ± 0.02 | 2.47 ± 0.03 | 4.97 ± 0.2 | 15.7 ± 1.6 |  |  |
| CC[n+]1c(-c2ccccc2)c2cc(N)ccc2c2ccc(N)cc21.[Br-] [EtBr, 3,8-diamino-5-ethyl-6-phenylphenanthridinium bromide] |  |  |  |  |  |  |  | increased dramatically |  |
| Cc1cc2nc(-c3ccccn3)c(-c3ccccn3)nc2cc1C.[Cl][Pt][Cl] [dmbpqPtCl2] | 3.26 ± 0.05 | 1.47 ± 0.16 | 0.98 ± 0.03 | 2.97 ± 0.07 | 3.47 ± 0.11 | 6.98 ± 0.3 | 14.9 ± 1.4 |  |  |
| [Cl][Pt][Cl].c1ccc(-c2nc3cc4ccccc4cc3nc2-c2ccccn2)nc1 [bbqPtCl2] | 5.49 ± 0.07 | 2.52 ± 0.22 | 1.01 ± 0.05 | 5.34 ± 0.10 | 4.78 ± 0.19 | 9.61 ± 0.5 | 17.4 ± 2 |  |  |
| N.N.[Cl][Pt][Cl] [cisplatin] |  |  |  |  |  |  |  |  | 17.9 ± 2.1 |

Source: PMC9072748 (RSC Advances, 2019)
